Laboratory results published in ChEMBL document CHEMBL1250448, “Inhibitor hijacking of Akt activation” (Nat Chem Biol, 2009).

Assays:
[1] = target: Tyrosine-protein kinase Lck (Homo sapiens) (UniProt P06239); assay: Inhibition of LCK at 1 uM in presence of 10 uM ATP by Select Screen kinase assay relative to untreated control
How it was run: (§1)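 Single-concentration profiling at 1 μM against a panel of 220 purified kinases, run as an outsourced SelectScreen kinase profiling service. Activity is expressed as percent inhibition.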

[2] = target: G protein-coupled receptor kinase 5 (Homo sapiens) (UniProt P34947); assay: Inhibition of GRK5 at 1 uM in presence of 10 uM ATP by Select Screen kinase assay relative to untreated control; how it was run: as §1
G protein-coupled receptor kinase 5 (Homo sapiens), sequence (P34947 whole entry, looked up): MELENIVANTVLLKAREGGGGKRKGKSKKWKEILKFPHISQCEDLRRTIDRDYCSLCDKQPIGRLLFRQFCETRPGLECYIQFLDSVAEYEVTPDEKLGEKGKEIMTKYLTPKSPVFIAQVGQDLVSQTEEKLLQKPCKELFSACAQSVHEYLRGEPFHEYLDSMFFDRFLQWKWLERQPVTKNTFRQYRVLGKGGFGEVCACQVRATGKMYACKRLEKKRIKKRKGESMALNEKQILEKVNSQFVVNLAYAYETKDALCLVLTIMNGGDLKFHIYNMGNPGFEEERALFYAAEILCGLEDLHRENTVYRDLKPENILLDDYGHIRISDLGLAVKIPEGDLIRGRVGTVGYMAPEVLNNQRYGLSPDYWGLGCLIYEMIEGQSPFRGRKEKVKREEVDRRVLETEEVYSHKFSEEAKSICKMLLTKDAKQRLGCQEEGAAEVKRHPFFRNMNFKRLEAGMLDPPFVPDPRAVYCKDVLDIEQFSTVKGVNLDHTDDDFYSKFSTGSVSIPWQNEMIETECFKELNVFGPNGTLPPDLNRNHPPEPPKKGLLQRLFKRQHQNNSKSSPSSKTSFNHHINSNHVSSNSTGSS

[3] = target: MAP kinase-activated protein kinase 2 (Homo sapiens) (UniProt P49137); assay: Inhibition of MAPKAPK2 at 1 uM in presence of 10 uM ATP by Select Screen kinase assay relative to untreated control; how it was run: as §1
MAP kinase-activated protein kinase 2 (Homo sapiens), sequence (P49137 whole entry, looked up): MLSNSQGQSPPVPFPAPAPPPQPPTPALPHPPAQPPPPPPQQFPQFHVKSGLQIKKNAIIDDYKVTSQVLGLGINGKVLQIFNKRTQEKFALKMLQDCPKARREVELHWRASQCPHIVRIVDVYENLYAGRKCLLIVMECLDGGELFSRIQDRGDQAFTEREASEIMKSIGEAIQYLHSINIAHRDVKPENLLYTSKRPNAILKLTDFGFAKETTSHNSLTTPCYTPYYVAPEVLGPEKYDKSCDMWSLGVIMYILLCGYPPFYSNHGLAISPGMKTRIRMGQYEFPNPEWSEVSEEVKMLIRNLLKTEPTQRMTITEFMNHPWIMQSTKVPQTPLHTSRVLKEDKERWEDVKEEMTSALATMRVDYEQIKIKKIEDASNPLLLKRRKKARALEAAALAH

[4] = target: T1, Serine/threonine-protein kinase Nek1 (Homo sapiens) (UniProt Q96PY6); assay: Inhibition of NEK1 at 1 uM in presence of 10 uM ATP by Select Screen kinase assay relative to untreated control; how it was run: as §1
T1 sequence (whole entry): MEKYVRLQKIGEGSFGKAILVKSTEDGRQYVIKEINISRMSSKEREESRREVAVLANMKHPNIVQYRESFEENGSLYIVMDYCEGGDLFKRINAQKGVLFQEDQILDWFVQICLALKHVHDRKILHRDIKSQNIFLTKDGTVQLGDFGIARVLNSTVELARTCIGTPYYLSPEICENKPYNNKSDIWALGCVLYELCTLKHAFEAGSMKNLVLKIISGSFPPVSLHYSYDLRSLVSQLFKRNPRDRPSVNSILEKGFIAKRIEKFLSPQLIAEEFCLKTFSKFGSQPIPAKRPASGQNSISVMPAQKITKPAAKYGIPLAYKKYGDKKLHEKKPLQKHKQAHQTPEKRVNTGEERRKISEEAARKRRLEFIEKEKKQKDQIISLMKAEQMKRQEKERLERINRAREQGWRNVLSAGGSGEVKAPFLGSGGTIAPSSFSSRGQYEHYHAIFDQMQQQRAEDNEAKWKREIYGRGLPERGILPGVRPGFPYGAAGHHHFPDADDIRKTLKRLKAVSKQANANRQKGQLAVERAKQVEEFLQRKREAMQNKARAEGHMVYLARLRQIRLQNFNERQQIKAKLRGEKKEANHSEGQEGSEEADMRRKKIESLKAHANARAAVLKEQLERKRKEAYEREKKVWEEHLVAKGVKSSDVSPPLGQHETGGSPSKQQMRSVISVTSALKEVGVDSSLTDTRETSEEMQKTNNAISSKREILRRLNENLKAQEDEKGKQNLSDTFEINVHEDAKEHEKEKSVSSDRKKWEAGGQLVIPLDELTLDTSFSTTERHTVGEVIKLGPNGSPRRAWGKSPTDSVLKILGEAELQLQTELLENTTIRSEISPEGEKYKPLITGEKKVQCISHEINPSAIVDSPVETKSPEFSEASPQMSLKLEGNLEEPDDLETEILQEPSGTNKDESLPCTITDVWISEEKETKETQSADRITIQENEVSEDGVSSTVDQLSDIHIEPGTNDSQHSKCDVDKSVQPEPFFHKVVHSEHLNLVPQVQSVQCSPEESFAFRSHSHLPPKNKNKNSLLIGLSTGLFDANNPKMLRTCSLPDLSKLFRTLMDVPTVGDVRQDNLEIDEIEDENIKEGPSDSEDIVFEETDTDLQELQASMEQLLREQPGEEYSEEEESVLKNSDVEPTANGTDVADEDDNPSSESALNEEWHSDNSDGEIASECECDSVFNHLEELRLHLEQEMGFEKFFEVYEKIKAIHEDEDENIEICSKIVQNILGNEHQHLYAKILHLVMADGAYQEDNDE

[5] = target: Serine/threonine-protein kinase PLK1 (Homo sapiens) (UniProt P53350); assay: Inhibition of PLK1 at 1 uM in presence of 10 uM ATP by Select Screen kinase assay relative to untreated control
Serine/threonine-protein kinase PLK1 (Homo sapiens), sequence (P53350 whole entry): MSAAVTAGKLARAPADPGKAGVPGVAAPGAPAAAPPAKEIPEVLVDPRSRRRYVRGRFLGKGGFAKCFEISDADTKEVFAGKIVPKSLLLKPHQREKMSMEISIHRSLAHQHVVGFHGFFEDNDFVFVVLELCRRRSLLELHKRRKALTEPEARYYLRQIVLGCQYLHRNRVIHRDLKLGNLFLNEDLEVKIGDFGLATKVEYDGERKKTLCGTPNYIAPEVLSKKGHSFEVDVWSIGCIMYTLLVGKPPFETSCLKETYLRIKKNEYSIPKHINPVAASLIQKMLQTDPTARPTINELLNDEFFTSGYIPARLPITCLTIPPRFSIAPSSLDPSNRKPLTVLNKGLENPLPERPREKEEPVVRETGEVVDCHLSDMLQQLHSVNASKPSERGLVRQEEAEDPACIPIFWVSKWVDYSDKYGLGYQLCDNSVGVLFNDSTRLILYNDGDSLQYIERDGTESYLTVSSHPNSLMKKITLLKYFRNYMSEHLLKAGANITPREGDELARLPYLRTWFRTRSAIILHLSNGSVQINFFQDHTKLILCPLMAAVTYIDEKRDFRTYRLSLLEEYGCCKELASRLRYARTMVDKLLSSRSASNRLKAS
How it was run: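 Commercial SelectScreen profiling panel of 220 purified kinases. Each kinase was tested at a single inhibitor concentration of 1 μM, and activity was expressed as percent inhibition.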

[6] = target: T2, Ephrin type-A receptor 1 (Homo sapiens) (UniProt P21709); assay: Inhibition of EPHA1 at 1 uM in presence of 10 uM ATP by Select Screen kinase assay relative to untreated control
T2 sequence (whole entry): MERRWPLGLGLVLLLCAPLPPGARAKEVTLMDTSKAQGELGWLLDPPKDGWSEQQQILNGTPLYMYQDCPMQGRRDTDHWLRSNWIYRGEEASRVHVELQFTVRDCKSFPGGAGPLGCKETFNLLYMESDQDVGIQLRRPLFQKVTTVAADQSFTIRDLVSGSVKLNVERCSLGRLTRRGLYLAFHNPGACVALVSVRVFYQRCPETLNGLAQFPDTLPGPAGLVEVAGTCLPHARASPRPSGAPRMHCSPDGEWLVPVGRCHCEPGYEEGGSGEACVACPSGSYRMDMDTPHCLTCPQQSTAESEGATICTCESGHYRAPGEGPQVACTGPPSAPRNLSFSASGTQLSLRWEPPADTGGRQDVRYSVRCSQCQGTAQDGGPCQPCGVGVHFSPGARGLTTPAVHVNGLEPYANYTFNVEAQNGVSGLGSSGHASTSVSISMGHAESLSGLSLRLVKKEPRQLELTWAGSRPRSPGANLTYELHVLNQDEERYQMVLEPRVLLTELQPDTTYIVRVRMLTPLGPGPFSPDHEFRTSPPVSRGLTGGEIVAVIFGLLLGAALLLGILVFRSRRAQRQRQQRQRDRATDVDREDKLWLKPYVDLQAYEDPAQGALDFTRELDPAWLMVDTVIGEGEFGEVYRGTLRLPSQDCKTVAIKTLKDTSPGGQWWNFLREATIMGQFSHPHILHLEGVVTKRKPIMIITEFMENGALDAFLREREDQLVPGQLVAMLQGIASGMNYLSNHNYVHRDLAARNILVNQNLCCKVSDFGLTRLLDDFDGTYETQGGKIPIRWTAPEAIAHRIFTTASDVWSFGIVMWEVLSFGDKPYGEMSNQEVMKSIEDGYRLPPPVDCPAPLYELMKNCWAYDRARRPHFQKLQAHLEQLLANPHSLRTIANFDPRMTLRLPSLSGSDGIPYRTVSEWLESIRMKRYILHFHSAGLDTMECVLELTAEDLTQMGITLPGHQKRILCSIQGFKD
How it was run: (§2)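 Single-point screen at 1 μM against a panel of 220 purified kinases, run by Invitrogen staff as a SelectScreen profiling service. Read-out is percent inhibition of kinase activity.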

[7] = target: Macrophage-stimulating protein receptor (Homo sapiens) (UniProt Q04912); assay: Inhibition of MST1R at 1 uM in presence of 10 uM ATP by Select Screen kinase assay relative to untreated control; how it was run: as §1
Macrophage-stimulating protein receptor (Homo sapiens), sequence (Q04912 25-304 limits assumed): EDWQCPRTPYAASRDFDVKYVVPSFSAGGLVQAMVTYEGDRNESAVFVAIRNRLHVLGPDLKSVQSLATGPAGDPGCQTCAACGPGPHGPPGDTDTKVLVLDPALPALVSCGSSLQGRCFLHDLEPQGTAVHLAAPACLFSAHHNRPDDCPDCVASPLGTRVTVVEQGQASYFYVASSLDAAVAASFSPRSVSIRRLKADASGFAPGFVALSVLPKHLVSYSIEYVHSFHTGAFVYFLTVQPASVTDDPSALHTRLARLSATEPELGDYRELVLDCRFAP
Macrophage-stimulating protein receptor (Homo sapiens), sequence (Q04912 310-1400 limits assumed): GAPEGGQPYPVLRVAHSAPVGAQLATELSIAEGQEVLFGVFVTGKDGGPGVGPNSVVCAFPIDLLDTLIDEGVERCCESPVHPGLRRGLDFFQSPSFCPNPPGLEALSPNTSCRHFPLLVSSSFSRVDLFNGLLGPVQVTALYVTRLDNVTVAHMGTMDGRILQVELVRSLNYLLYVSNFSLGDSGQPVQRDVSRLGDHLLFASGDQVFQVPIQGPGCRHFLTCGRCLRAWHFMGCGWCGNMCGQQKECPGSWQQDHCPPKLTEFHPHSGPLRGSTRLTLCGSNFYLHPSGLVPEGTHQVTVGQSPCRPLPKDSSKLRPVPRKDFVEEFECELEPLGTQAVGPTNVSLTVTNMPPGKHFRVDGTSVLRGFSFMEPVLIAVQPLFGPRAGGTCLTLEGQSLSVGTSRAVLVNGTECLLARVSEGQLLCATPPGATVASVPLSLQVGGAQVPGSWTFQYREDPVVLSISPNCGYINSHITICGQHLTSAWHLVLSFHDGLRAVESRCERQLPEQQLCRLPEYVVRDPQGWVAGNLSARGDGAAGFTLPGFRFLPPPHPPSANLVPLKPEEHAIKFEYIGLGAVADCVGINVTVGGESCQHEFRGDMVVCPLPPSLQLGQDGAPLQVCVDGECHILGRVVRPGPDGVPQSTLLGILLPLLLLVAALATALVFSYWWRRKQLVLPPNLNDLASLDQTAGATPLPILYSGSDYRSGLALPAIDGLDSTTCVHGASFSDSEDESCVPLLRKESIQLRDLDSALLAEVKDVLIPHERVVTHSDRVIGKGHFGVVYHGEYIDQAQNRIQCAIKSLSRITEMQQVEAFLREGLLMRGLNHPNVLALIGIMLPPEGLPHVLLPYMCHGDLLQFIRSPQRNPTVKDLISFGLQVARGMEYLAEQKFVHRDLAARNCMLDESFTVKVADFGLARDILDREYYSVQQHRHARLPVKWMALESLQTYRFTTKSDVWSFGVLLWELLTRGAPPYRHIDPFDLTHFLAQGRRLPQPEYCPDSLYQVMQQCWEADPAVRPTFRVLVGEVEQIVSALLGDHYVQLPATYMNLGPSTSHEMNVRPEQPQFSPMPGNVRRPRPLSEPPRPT

[8] = target: Tyrosine-protein kinase Fer (Homo sapiens) (UniProt P16591); assay: Inhibition of FER at 1 uM in presence of 10 uM ATP by Select Screen kinase assay relative to untreated control; how it was run: as §2
Tyrosine-protein kinase Fer (Homo sapiens), sequence (P16591 whole entry, looked up): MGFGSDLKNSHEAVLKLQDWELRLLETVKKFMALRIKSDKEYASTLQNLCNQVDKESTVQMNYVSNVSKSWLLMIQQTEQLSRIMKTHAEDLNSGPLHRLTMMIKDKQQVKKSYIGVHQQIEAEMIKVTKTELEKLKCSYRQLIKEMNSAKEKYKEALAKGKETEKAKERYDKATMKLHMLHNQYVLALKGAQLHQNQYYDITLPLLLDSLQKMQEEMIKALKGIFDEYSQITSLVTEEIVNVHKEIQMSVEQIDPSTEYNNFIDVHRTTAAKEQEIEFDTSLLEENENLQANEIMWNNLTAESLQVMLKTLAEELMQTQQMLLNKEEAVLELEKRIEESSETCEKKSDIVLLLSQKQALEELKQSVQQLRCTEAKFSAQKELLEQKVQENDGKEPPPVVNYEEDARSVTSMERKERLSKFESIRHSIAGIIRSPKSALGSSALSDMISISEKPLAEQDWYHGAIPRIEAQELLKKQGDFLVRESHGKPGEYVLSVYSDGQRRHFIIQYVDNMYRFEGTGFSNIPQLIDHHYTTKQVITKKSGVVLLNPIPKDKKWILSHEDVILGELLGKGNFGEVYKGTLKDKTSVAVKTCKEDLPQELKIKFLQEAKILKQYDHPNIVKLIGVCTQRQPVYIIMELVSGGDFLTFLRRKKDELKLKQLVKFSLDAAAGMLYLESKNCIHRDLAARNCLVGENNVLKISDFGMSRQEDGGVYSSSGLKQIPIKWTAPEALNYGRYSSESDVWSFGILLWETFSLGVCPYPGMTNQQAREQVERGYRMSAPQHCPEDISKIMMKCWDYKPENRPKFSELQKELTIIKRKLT

Tyrosine-protein kinase Lck (Homo sapiens), sequence (P06239 2-509 limits assumed): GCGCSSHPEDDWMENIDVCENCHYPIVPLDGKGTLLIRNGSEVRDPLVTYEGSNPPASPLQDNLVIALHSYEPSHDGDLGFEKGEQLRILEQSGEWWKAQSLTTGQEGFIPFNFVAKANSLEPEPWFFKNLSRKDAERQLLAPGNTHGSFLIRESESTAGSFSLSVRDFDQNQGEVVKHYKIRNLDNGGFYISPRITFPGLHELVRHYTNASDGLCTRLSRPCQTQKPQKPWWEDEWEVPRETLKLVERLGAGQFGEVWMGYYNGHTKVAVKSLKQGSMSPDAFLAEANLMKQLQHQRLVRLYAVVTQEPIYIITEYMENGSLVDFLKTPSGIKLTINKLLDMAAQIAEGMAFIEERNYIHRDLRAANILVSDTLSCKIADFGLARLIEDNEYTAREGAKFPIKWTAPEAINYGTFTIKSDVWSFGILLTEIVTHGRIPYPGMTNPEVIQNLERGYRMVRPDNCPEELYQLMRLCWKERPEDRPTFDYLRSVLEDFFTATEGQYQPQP

Row | inhibition [1] [%] | inhibition [2] [%] | inhibition [3] [%] | inhibition [4] [%] | inhibition [5] [%] | inhibition [6] [%] | inhibition [7] [%] | inhibition [8] [%] | Structure (SMILES)
1 | 16 | 7 | -5 | 18 | 12 | 13 | -4 | 28 | COc1ccccc1N1CCN(c2ncnc3[nH]nc(Br)c23)CC1
2 | 30 | 7 | 2 | 92 | 14 | 13 | 17 | 38 | O=C(NCCCNc1nc(Nc2cccc(NC(=O)N3CCCC3)c2)ncc1I)c1cccs1

Row | Structure (SMILES) | inhibition [1] [%] | inhibition [2] [%] | inhibition [3] [%] | inhibition [4] [%] | inhibition [5] [%] | inhibition [6] [%] | inhibition [7] [%] | inhibition [8] [%]
3 | Cc1n[nH]c2ccc(-c3cncc(OC[C@@H](N)Cc4c[nH]c5ccccc45)c3)cc12 | 14 | 46 | 3 | 44 | 1 | -1 | 10 | 14
